# Published values of several laboratories.
# Compare with care: the assays were run in different laboratories.
# Target: Activin receptor type-1-like (ACVRL1, Homo sapiens, UniProt P37023)
SMILES,assay,setting,remaining binding
COc1cc(-c2cn(C3CCc4c(F)cccc4N(CC(F)(F)F)C3=O)nn2)ccc1-n1cnc(C)c1 (stereo not shown),"cell-free assay, competition with immobilised ligand",1 µM,100%
CC1CCCN1c1nccc(-c2cnn3ncccc23)n1 (stereo not shown),binding,1 µM,89%
O=C(Nc1c[nH]nc1C(=O)NC1CCNCC1)c1cc(F)cc(F)c1,"binding, competition with immobilised ligand",1 µM,94%
CNC(=O)[C@@H]1CC[C@@H](n2c(-c3ccc4cnccc4c3)nc3ccc(C(=O)NCc4cccc(C(N)=O)c4)cc32)C1,"binding, competition with immobilised ligand",1 µM,68%
CS(=O)(=O)c1cc(C2(NC(=O)c3cncc4c3cnn4-c3ccc(F)cc3)CC2)ccn1,"cell-free assay, competition with immobilised ligand",1 µM,100%
c1cncc(-c2cccc(Nc3nccc(NC4CCCCC4)n3)c2)c1,"binding, competition with immobilised ligand",10 µM,52%
Cc1c[nH]c2nccc(Oc3c(F)cc(Nc4cc(Cl)nc(N)n4)cc3F)c12,"cell-free assay, competition with immobilised ligand",0.1 µM,100%
F[C@@H]1CCN(c2nccc(-c3cnn4ncccc34)n2)C1,binding,1 µM,88%
O=C(c1ccc(Nc2nccc(-c3cc4ccccc4s3)n2)cc1)N1CCC(N2CCCC2)CC1,"binding, competition with immobilised ligand",1 µM,100%
N[C@H]1CCN(c2nccc(-c3cnn4ncccc34)n2)C1,binding,1 µM,97%
CCc1ccccc1C(=O)Nc1n[nH]c2c(C)c(F)c(C3C(C#N)=C(C)N(C)C(C)=C3C#N)cc12,"binding, competition with immobilised ligand",1 µM,75%
COc1cnc(Nc2cccc(S(N)(=O)=O)c2)nc1N1CCN(c2ccccc2)CC1,"binding, competition with immobilised ligand",1 µM,98%
CCOCCn1cc(C(=O)Nc2ccc(-n3nc(-c4cccnc4)cc3C(F)(F)F)cn2)ccc1=O,"cell-free assay, competition with immobilised ligand",1 µM,100%
C[C@@H]1CCN(c2nccc(-c3cnn4ncccc34)n2)C1,binding,1 µM,100%
CCCCN(CCCC)C(=O)CN1C[C@@H](c2cc(OC)c3c(c2)OCO3)[C@H](C(=O)O)[C@H]1CC(C)(C)CCC,"cell-free assay, competition with immobilised ligand",1 µM,99.4%
O=C(c1ccc(Nc2ncc(Cl)c(-c3ccc(Cl)s3)n2)cc1)N1CCC(N2CCCC2)CC1,"binding, competition with immobilised ligand",1 µM,100%
CC1=C(C#N)[C@@H](c2ccc3[nH]nc(C)c3c2)C(C#N)=C(c2ccc(Cl)cc2)N1,"binding, competition with immobilised ligand",1 µM,79%
Cc1cnc(Nc2ccc(C(=O)N3CCC(N4CCCC4)CC3)cc2)nc1-c1cc2ccccc2s1,"binding, competition with immobilised ligand",1 µM,100%
CN(c1nccc(-c2cnn3ncccc23)n1)C1CC1,binding,1 µM,76%
CCN1CCN(Cc2ccc(C(=O)Nc3ccc(C)c(Oc4ccc5c(c4)CC(=O)N5)c3)cc2C(F)(F)F)CC1,"binding, competition with immobilised ligand",1 µM,100%
COc1ncc2cc3ccccc3nc2c1C#N,"binding, competition with immobilised ligand",5 µM,93%
c1cnn2ncc(-c3ccnc(N4CCC45COC5)n3)c2c1,binding,1 µM,100%
